# Rows were chosen to be rich in hits. Some 12% of all compounds tested hit in one or more screens of this group.
# Diaph act CS: activates diaphorase or chemically reduces, flagging diaphorase assay artifacts; Diaphorase/resazurin coupled assay, resorufin fluorescence, 16 min; stronger effect = higher value; 1 = vehicle wells, 0 = NADH-free wells; activation factor at 20 µM; actives 0.005% (n = 190,000);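 active means diaphorase activity raised at least twofold by the compound at 20 µM; inactive means activation factor below 2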
#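 Assay system: bacterial diaphorase enzyme (C. kluyveri) / Input: enzyme 0.07 U/mL final / Medium: 50 mM HEPES pH 7.4 with 4.542 mM MgCl2, 0.005% Tween 20 / Doses: single compound dose of 20 µM, 1% DMSO final / Incubation: 16 min enzyme reaction, ambient temperature / Signal: fluorescence, excitation 544 nm and emission 590 nm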
# Cl transport mod: modulators of human KCC2 chloride dependent transport; actives 2.2% (n = 190,000); KCC2 cells, thallium flux FluoZin-2 fluorescence; Q9H2X9; B-score of Tl+ flux slope (higher = more flux/activation; lower = inhibition) at 10 µM;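 active means thallium flux slope and its plate-corrected score both differing from the plate sample mean at a set confidence after two filtering rounds, in either direction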;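 further: slope of fluorescence scaled to starting intensity during 10 to 20 s after thallium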
# ROMK mod: modulates human ROMK potassium channel activity | actives 2% (n = 130,000) | Tet-inducible ROMK, thallium flux fluorescence; actives lie on both sides | P48048 | AID 1918 | B-score at 10 µM;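 active means signal ratio slope over the read window, or its plate-corrected B-score, at least 3 SD from the plate mean, either direction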;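 further: B-score of the F/F0 ratio slope over 7 to 12 s after thallium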
# Diaphorase inh: diaphorase inhibition or chemical oxidation counter-screen; diaphorase resazurin-to-resorufin fluorescence, NADH, 16 min; bacterial (C. kluyveri) enzyme, not human; inhibition, % at 20 µM; actives 0.69% (n = 190,000);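 active means primary screen inhibition at 20 µM above a set limit, cut at about 50% in these data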;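 further: plate controls were DMSO with full reaction for no effect and wells lacking NADH for full effect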
#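 System: Bacterial diaphorase enzyme (C. kluyveri) | Incubation: 16-min room-temperature incubation before reading | Benchmarks: No-NADH positive control and DMSO neutral control | Measured by: Resorufin fluorescence 544/590 nm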
# Lmaj promast: inhibitors of Leishmania major promastigote growth | Leishmania major promastigotes, resazurin fluorescence viability | inhibition, % at 10 µM | actives 9% (n = 200,000) | AID 1063; in the data active means inhibition above about 50%;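 further: promastigotes grown with compound for 44 hours at 28 °C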
# WT yeast gro inh: growth inhibition of WT yeast, mitochondrial fusion screen; mitochondrial fusion phenotypic screen, WT strain; actives 2.1% (n = 190,000); inhibition, % at 10 µM; in the data active means inhibition above about 58%; tested in S. cerevisiae
# * = called active by the depositor; i = inactive; nt = not tested or not shown.
SMILES,Diaph act CS,Cl transport mod,ROMK mod,Diaphorase inh,Lmaj promast,WT yeast gro inh
Cc1cc(NC(=O)Cn2cnc3c2c(=O)n(C)c(=O)n3C)n(-c2ccccc2)n1,0.8,nt,0.808,16.9,-2.4,14.6
O=C(CC1CC2CCC1C2)OCC(=O)c1c[nH]c2ccccc12 (stereo not given),0.9,-2.38,nt,8.9,72.1*,30.6
COc1ccc(NC(=O)c2cc(S(=O)(=O)N3CCOCC3)cs2)cc1,nt,0.833,0.0225,nt,-3.0,-16.4
Cc1ccc(SC(C)C(=O)Nc2ccncc2)cc1 (stereo not given),0.8,-0.488,-0.827,22.8,92.7*,-8.2
CC1CCCN(C(=O)CSCC(=O)Nc2nc(-c3cccs3)cs2)C1 (stereo not given),0.8,nt,nt,16.4,-3.5,20.4
CC(C)n1c(SCC(=O)N2c3ccccc3Sc3ccccc32)nc2c1c(=O)n(C)c(=O)n2C,0.2,nt,0.274,76.1*,59.7*,12.7
COc1ccc(-c2cc(-c3cc(OC)ccc3O)[nH]n2)cc1,1,-0.836,-0.869,4.1,91.4*,33.0
CC(=O)c1c(C)nn(C(=O)N2CCOCC2)c1C,1.1,nt,nt,-10.9,nt,nt
CC(C)c1ccc(NC(=O)c2cccc(Br)c2)cc1,0.9,0.388,nt,8.9,2.0,24.8
Cc1ccc2nc(C)/c(=N\O)c(C)nc2c1,0.9,0.276,nt,13.3,2.2,-5.4
COc1ccc(N(CC(O)Cn2c(C)nc3ccccc32)S(=O)(=O)c2ccccc2)cc1 (stereo not given),1,0.646,1.82,1.7,6.7,-16.4
COC(=O)c1cc2oc3ccccc3c2n1CC(=O)Nc1ccccc1OC,1,0.093,nt,-3.4,83.0*,1.2
CC(C)C(NC(=O)C12CC3CC(CC(C3)C1)C2)C(=O)N/N=C/C1=C(N2CCOCC2)C(=C\c2ccc([N+](=O)[O-])cc2)/CC1 (stereo not given),0.8,0.664,nt,24.1,97.1*,-7.9
CN(C)S(=O)(=O)c1ccc(NC(=O)C2CC3C=CC2C3)cc1 (stereo not given),0.9,0.425,nt,10.5,-3.7,5.3
COc1cccc(C(=O)NC(=S)Nc2ccc([N+](=O)[O-])cc2C)c1,0.9,6.61*,nt,9.8,24.1,-0.4
O=C(CNCCC1=CCCCC1)Nc1ccccc1N1CCCCC1,0.8,0.749,nt,20.1,97.4*,33.5
Fc1ccc(COc2cccc(CNCc3ccncc3)c2)cc1,1,-1.5,-1.57,0.2,95.7*,9.3
COc1ccc(/C(C)=N/OC/C(O)=C(\C#N)c2nc3ccccc3[nH]2)cc1,0.9,0.547,nt,13.1,-7.2,-1.0
COc1ccc(/C=N/NC(=O)CSCC(=O)Nc2ccccc2)cc1OC,1,0.625,nt,-1.5,1.8,1.6
O=C(Nc1nc(-c2ccccn2)cs1)c1ccc2c(c1)OCCO2,1.2,0.603,nt,-21.1,98.8*,68.5*
Cc1ccc(NC(=O)CSc2nnc(CNC(=O)c3cccs3)o2)c(C)c1,0.8,0.305,-0.444,18.1,-7.2,-2.5
O=C(COC(=O)c1c[nH]c(=O)[nH]c1=O)Nc1ccccc1,1.1,0.549,0.548,-5.2,6.0,-11.5
Cc1ccc(S(=O)(=O)n2c3ccc(F)cc3c3nc(C)sc32)cc1,0.9,0.0115,-1.33,13.7,3.5,78.2*
O=S(=O)(c1cccc(-c2n[nH]c(=S)n2C2CCCC2)c1)N1CCOCC1,1,-0.225,-0.125,1.7,-2.7,6.3
CC(C)NC(=O)C1CCN(C2CCN(C(=O)/C=C/c3cccs3)CC2)CC1,nt,0.318,nt,nt,nt,nt
SMILES,Diaph act CS,Cl transport mod,ROMK mod,Diaphorase inh,Lmaj promast,WT yeast gro inh
CCc1ccccc1NC(=O)/C(C#N)=C/c1ccc(Sc2ccccc2)o1,0.8,-2.78,-0.928,16.3,92.9*,36.6
COc1cccc(NC(=O)CSc2nc3c(c(-c4ccco4)c2C#N)CCCC3)c1,1.1,0.000606,nt,-13.6,-6.9,75.7*
CC1C/C(=C\c2cccnc2)C(=O)/C(=C/c2cccnc2)C1 (stereo not given),1,-0.184,-6.13*,0.0,100.3*,55.4
CC1CCCN(C2=C(NS(=O)(=O)c3ccc(Cl)cc3)C(=O)c3ccccc3C2=O)C1 (stereo not given),0.8,-0.265,nt,24.1,56.2*,15.2
O=C(Nc1nc2ccccc2s1)c1cc(-c2ccccc2)nn1-c1ccccc1,0.9,1.44,0.263,7.4,92.5*,29.6
c1ccc(OCCOCCN2CCN(C(c3ccccc3)c3ccccc3)CC2)cc1,0.9,-0.354,-0.619,11.1,20.7,43.8
O=C(CCCOc1ccc(Cl)cc1)NCC1CCCO1 (stereo not given),1.1,0.18,nt,-11.1,-4.2,-10.1
Cc1cc(C)c(S(=O)(=O)Nc2ccc(O)cc2)cc1C,0.9,-0.159,nt,11.3,6.5,4.2
COc1ccc(-c2nnc3sc(-c4ccco4)nn23)cc1OC,0.8,0.613,nt,19.0,35.8,-11.3
Cc1cccc(NC(=O)CSc2nnc(CSc3nc(C)cc(C)n3)o2)c1,1,-0.836,nt,-0.8,-3.4,-8.4
O=C(O)c1sc2cccc(Cl)c2c1Cl,nt,-2.02,0.307,nt,-6.4,-2.4
CCCCOc1ccc(NC(=O)Nc2nnc(C)s2)cc1,nt,0.682,nt,nt,nt,nt
Cc1ccc(C(OC(=O)c2ccco2)C(=O)NCc2cccs2)cc1 (stereo not given),0.9,-0.128,0.953,12.9,55.9*,-2.5
CCc1ccc(C2CC(c3cccc(Cl)c3)n3nc(N)nc3N2)cc1 (stereo not given),0.9,-0.0637,nt,12.3,54.3*,5.2
CCN1CC(CN(C)Cc2nc(-c3ccc(OC)c4ccccc34)oc2C)CC1=O (stereo not given),0.9,-0.0882,-0.776,9.8,14.4,-13.8
C=CCc1cc(Cl)ccc1OCCNCCCOC,0.8,-0.00414,-1.69,19.8,99.5*,-0.6
Cc1ccc(S(=O)(=O)NC2=C(N3CCN(Cc4ccccc4)CC3)C(=O)c3ccccc3C2=O)cc1,0.8,nt,nt,23.2,96.9*,15.9
Cc1nc2ccc(NC(=O)COc3ccccc3)cc2s1,0.9,-1.04,0.757,9.6,-4.6,73.9*
C=CCNC(=O)C1=NOC(CNC(=O)c2c(-c3ccccc3Cl)noc2C)C1 (stereo not given),0.8,nt,nt,15.2,-4.0,-5.1
CCOC(=O)c1nc(C)nc(Sc2n[nH]c(-c3ccc(C(C)(C)C)cc3)n2)c1C,nt,-3.21,nt,nt,nt,nt
CCNc1nc(NCC)nc(SCCOC(=O)Nc2ccccc2)n1,1,-1.46,nt,2.0,76.7*,13.6
O=C(C(Cc1ccc(Cl)cc1)NS(=O)(=O)c1ccccc1)N1CC[C@@]2(O)CCCC[C@H]2C1 (stereo not given in full),0.8,-0.0177,nt,16.5,51.4*,16.0
COc1ccccc1/C=C(/CC(=O)NCc1ccc2c(c1)OCO2)c1nc2ccccc2s1,0.9,-1.57,nt,14.8,93.2*,31.8
CCN(CC)c1ccc2cc(-c3nnc(-c4ccncc4)o3)c(=O)oc2c1,0.7,i,nt,30.1,67.7*,11.0

# Assay outcomes (PubChem BioAssay)
